Data set [1] has as its system Human betaherpesvirus 5. Description: Antiviral activity against human cytomegalovirus by plaque reduction assay. It is filed as functional, organism-based. Put shortly:
(§1)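 Plaque reduction in HFF monolayers (MEM(E), 10% FBS) infected with a 0.2 mL inoculum of ca. 100 PFU HCMV Towne strain. Compounds were dissolved in the overlay medium. IC50 from linear regression of percent inhibition against log concentration, average of two or more experiments. Ganciclovir positive control.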

Data set [2] has as its system Human alphaherpesvirus 1. Briefly: Antiviral activity against herpes simplex virus using ELISA. It is filed as functional, organism-based. For orientation: An ELISA detects its analyte on a solid surface through an enzyme-linked reagent.
The subject of data set [3] is HFF. Briefly: Cytotoxicity produced in human foreskin fibroblasts (HFF) cells estimated by visual scoring of cells unaffected by virus infection. It is filed as ADME, cell-based. In outline:
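Uninfected HFF cells in the HCMV plaque-reduction plates were examined at 35-fold magnification on the day of plaque staining. Drug-induced cytopathology was scored 0–4. IC50 from regression of percent inhibition against log concentration, average of two or more experiments.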

Data set [4] has as its system KB. Description: Cytotoxicity (growth inhibition) against human epidermoid oral carcinoma KB cell line. It is filed as functional, cell-based. In outline:
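KB cells grown in MEM(H) with 10% calf serum. Cytotoxicity measured by a staining method. IC50 from linear regression of percent inhibition against log drug concentration, average of two or more experiments.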

For data set [5], the system named is Human betaherpesvirus 5. Description: Antiviral activity against human cytomegalo virus using ELISA. It is filed as functional, organism-based. In outline:
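HCMV (Towne strain, plaque-purified isolate P0) measured by enzyme immunoassay in MRC-5 human embryonic lung cells grown in MEM(E) with 10% FBS. IC50 from linear regression of percent inhibition against log concentration, averaged over two or more experiments. Ganciclovir positive control.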

The test system of data set [6] is Human alphaherpesvirus 1. Briefly: Antiviral activity against herpes simplex virus type 1 using ELISA. It is filed as functional, organism-based.
In data set [7] the test system is Human betaherpesvirus 5. Description: Antiviral activity against human cytomegalovirus (HCMV) in plaque reduction assay. Type of data set: functional, organism-based. Put shortly:
as §1
For orientation: In a plaque reduction assay, fewer plaques than in the control indicate reduced infectivity or spread.

For data set [8], the system named is Human alphaherpesvirus 1. Briefly: Inhibitory concentration against HSV-1. It is filed as functional, organism-based.
Data set [9] is described as follows: Half life was determined. It is filed as ADME.

The term IC50 denotes the concentration at which inhibition is half-maximal.

Bounds are passed on as bounds.

Take `CCNc1ncnc2c1c(C(=N)S)cn2COCC`: the IC50 in [1] is over 100 µM.

Turning to `COCCOCn1c(N(C)C)c(C#N)c2c(N)ncnc21`, the IC50 in [2], in [3], in data set [1] and in data set [4] was over 100 µM throughout.

In the case of `NC(=O)c1c(N)n(COCc2ccccc2)c2ncnc(N)c12`, the IC50 in data set [5], in data set [3], in data set [1] and in [4] was over 100 µM each time.

In [1], `CCOCn1cc(C(=N)S)c2c(N(C)C)ncnc21` displayed an IC50 of over 100 µM.

On to `COCCOCn1c(N)c(C#N)c2c(N)ncnc21`, for which the IC50 in [5] is 9 µM; in data set [2], over 100 µM; in data set [3] it was over 100 µM; in data set [1], 8.2 µM; in data set [4] it was 210 µM.

Turning to `COCCOCn1cc(C#N)c2c(N)ncnc21`, the IC50 in [2], in data set [3] and in data set [4] was over 100 µM each time.

In the case of `CCOCn1cc(C(=N)S)c2cncnc21`, the IC50 in [1] is over 100 µM.

Turning to `CCOCn1cc(C#N)c2c(O)ncnc21`, the IC50 in data set [1] was over 100 µM.

`CCOCn1cc(C(=N)S)c2c(OC)ncnc21` returned an IC50 in data set [1] of over 100 µM.

Consider `COCCOCn1cc(C(N)=S)c2c(N)ncnc21`, for which the results for the half-inhibitory concentration (IC50) in [3] and in data set [1] were over 100 µM and 1.3 µM, respectively.

Regarding `COCCOCn1c(N)c(C(N)=O)c2c(N)ncnc21`, the IC50 in [5], in data set [3], in data set [1] and in data set [4] was over 100 µM each time.

As for `C=CCn1c(N)c(C#N)c2c(N)ncnc21`, the IC50 is 40 µM in [6], 1.9 µM in data set [7], 100 µM in data set [3] and over 100 µM in data set [4].

With `CNc1ncnc2c1c(C(=N)S)cn2COCCOC`, the IC50 in data set [1] was found to be 20 µM; in data set [8] it was 30 µM.

With `CCOCn1cc(C#N)c2c(N)ncnc21`, the IC50 in [3], in [1] and in [4] was over 100 µM throughout.

With `Nc1nc2c(ncn2COC(CO)CO)c(=O)[nH]1` [GANCICLOVIR], the IC50 is 2.2 µM in [5], over 100 µM in [3] and over 320 µM in data set [4].

For the molecule `N#Cc1c(N)n(COCc2ccccc2)c2ncnc(N)c12`, the IC50 in data set [5] was 9 µM; in data set [2], 12.5 µM; in [3] it was over 100 µM; in data set [1] it was 2.8 µM; in data set [4], 118 µM.

For `COCCOCn1c(Br)c(C#N)c2c(N)ncnc21`, the IC50 in data set [3], in data set [1] and in [4] was over 100 µM throughout.

As to `NC(=S)c1c(N)n(COCc2ccccc2)c2ncnc(N)c12`, the IC50 in [5] was 19 µM; in data set [2], 60 µM; in [3], over 100 µM; in [1], 16 µM; in [4] it was 225 µM.

In [1], `CCOCn1cc(C(=N)S)c2c(O)ncnc21` had an IC50 of over 100 µM.

In data set [1], `COCCOCn1cc(C#N)c2c(OC)ncnc21` yielded an IC50 of over 100 µM.

In the case of `CNc1c(C#N)c2c(N)ncnc2n1COCCOC`, the IC50 in data set [2], in [3], in data set [1] and in [4] was over 100 µM each time.

In [1], `CCOCn1cc(C(=N)S)c2c(OCC)ncnc21` yielded a concentration for half-maximal inhibition (IC50) of over 100 µM.

As for `N#Cc1c(Br)n(COCc2ccccc2)c2ncnc(N)c12`, the IC50 in [3], in data set [1] and in [4] was over 100 µM throughout.

With `CCOCn1c(Br)c(C#N)c2c(N)ncnc21`, the IC50 in data set [3], in [1] and in data set [4] was over 100 µM throughout.

In the case of `Cc1ccc(Cn2c(N)c(C#N)c3c(N)ncnc32)cc1`, the IC50 in data set [6] is 60 µM; in data set [7], 0.3 µM; in [3], 32 µM; in data set [4], over 100 µM.

As for `CCOCn1cc(C#N)c2c(Cl)ncnc21`, in data set [1], the IC50 was over 100 µM.

With `COCCOCn1cc(C(=N)S)c2c(OC)ncnc21`, in data set [1], the half-maximal inhibitory concentration (IC50) is over 100 µM.

`CCNc1ncnc2c1c(C(=N)S)cn2COCCOC`: the IC50 in [1] is over 100 µM.

On to `CCOCn1cc(C#N)c2c(N(C)C)ncnc21`, for which the IC50 in [1] is over 100 µM.

`CCNc1ncnc2c1c(C#N)cn2COCCOC` gave an IC50 in data set [1] of over 100 µM.

For the molecule `CCOc1ncnc2c1c(C#N)cn2COCCOC`, the IC50 in data set [1] is over 100 µM.

As for `COCCOCn1cc(C#N)c2c(N(C)C)ncnc21`, in data set [1], the IC50 was over 100 µM.

Take `CCOCn1cc(C(=N)S)c2c(N)ncnc21`: the results for the IC50 in data set [3] and in data set [4] were over 32 µM and 60 µM, respectively.

For `CCOCn1cc(C#N)c2c(OCC)ncnc21`, the IC50 in data set [1] is over 100 µM.

On to `COCCOCn1c(N)c(C(N)=S)c2c(N)ncnc21`, for which the IC50 in data set [5] is 20 µM; in data set [2], 100 µM; in data set [3] it was over 100 µM; in [1], 5 µM; in data set [4], over 320 µM.

Consider `CCOCn1cc(C#N)c2cncnc21`, for which, in data set [1], the IC50 is over 100 µM.

Molecule `COCCOCn1cc(C#N)c2c(Cl)ncnc21` gave an IC50 in [1] of over 100 µM.

`COCCOCn1cc(C(=N)S)c2cncnc21` registered an IC50 in data set [1] of over 100 µM.

In data set [9], `COCCOCn1cc(C(=N)S)c2c(N(C)C)ncnc21` returned a T1/2 of 150 h. In [1], this molecule had an IC50 of over 100 µM.

As for `CNc1ncnc2c1c(C#N)cn2COCCOC`, the IC50 in [1] was over 100 µM.

With `CCCn1c(N)c(C#N)c2c(N)ncnc21`, the IC50 is 2.5 µM in data set [6], 0.5 µM in data set [7], 100 µM in [3] and 15 µM in data set [4].

`CCNc1ncnc2c1c(C#N)cn2COCC`: in data set [1], the IC50 was over 100 µM.

In [1], `CCOCn1cc(C#N)c2c(OC)ncnc21` showed an IC50 of over 100 µM.

With `COCCOCn1cc(C(=N)S)c2c(S)ncnc21`, the IC50 in data set [1] is over 100 µM.

Molecule `CCOCn1cc(C#N)c2c(S)ncnc21` came in with an IC50 in data set [1] of over 100 µM.

Molecule `CCOCn1cc(C(=N)S)c2c(NC)ncnc21` came in with an IC50 in data set [1] of 20 µM.

With `CCOCn1c(N)c(C(=N)S)c2c(N)ncnc21`, the IC50 in [5] was 45 µM; in [2], 100 µM; in data set [3], over 100 µM; in data set [1], 16 µM; in data set [4], over 320 µM.

In data set [1], `COCCOCn1cc(C#N)c2cncnc21` registered a half-inhibitory concentration (IC50) of over 100 µM.

On to `COc1ccc(Cn2c(N)c(C#N)c3c(N)ncnc32)cc1`, for which the IC50 in data set [6] was 10 µM; in data set [7], 9 µM; in data set [3], 100 µM; in data set [4] it was 50 µM.

Turning to `Cc1cccc(Cn2c(N)c(C#N)c3c(N)ncnc32)c1`, the IC50 is over 100 µM in [6], 32 µM in [7], 100 µM in data set [3] and over 100 µM in [4].

As to `N#Cc1c(N)n(Cc2ccccc2)c2ncnc(N)c12`, the IC50 in data set [6] is 10 µM; in data set [7] it was 3.3 µM; in data set [3] it was 100 µM; in data set [4] it was 34 µM.

The molecule `CCOCn1cc(C#N)c2c(NC)ncnc21` yielded an IC50 in data set [1] of over 100 µM.

`COCCOCn1cc(C(=N)S)c2c(O)ncnc21` had an IC50 in data set [1] of over 100 µM.

In data set [1], `COCCOCn1cc(C#N)c2c(S)ncnc21` returned a half-inhibitory concentration (IC50) of over 100 µM.

For `Nc1nc2c(ncn2COCCO)c(=O)[nH]1` [ACYCLOVIR], the IC50 in data set [3], in [1] and in data set [4] was over 100 µM in each case.

Take `CCOCn1c(N)c(C#N)c2c(N)ncnc21`: the IC50 in [5] is 12 µM; in data set [2], 68 µM; in data set [3] it was over 100 µM; in data set [1] it was 7.2 µM; in data set [4], 138 µM.

For `CCOCn1c(N)c(C(N)=O)c2c(N)ncnc21`, the IC50 in data set [5], in data set [3], in data set [1] and in [4] was over 100 µM throughout.

`COCCOCn1cc(C#N)c2c(O)ncnc21` returned an IC50 in [1] of over 100 µM.

The values above are taken from ChEMBL document CHEMBL1129622, “Synthesis of non-nucleoside analogs of toyocamycin, sangivamycin, and thiosangivamycin: the effect of certain 4- and 4,6-substituents on the antiviral activity of pyrrolo[2,3-d]pyrimidines” (J Med Chem, 1996).
